What is called IC50 is the concentration needed to halve the response being measured.

Data set [1] deals with MCF-7 (human breast adenocarcinoma) cells. Kind of data set: Antiproliferative activity, LDH release assay, MCF-7. The class given is cell-based. The following applies: MCF7, 48 h, read-out: IC50 (μM) ± SD MCF-7. The procedure, abridged: (§1)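 Cells were kept in RPMI-1640 with 10% heat-inactivated FBS and penicillin/streptomycin at 37 °C in 5% CO2. They were seeded at 1 × 10^4 per well, grown 18 h, then exposed to graded concentrations for 48 h, with doxorubicin as positive control. LDH was read in supernatant and in Triton X-100 lysate by kinetic A340 over 1 min, using pH 7.5 phosphate with 4.6 mM pyruvate and 0.4 mg mL−1 NADH. % release = released/total. Three experiments in triplicate; IC50 by probit analysis.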

In data set [2] the test system is HCT-116 (human colorectal carcinoma) cells. Kind of data set: Antiproliferative activity, LDH release assay, HCT-116. The conditions noted are these: HCT-116, 48 h, read-out: IC50 (μM) ± SD HCT-116. In kind it is cell-based. The procedure, abridged:
as §1

Data set [3] deals with BJ-1 normal human skin fibroblast cells. In words: Cytotoxicity on normal cells, LDH release assay, BJ-1. The following applies: for IC50: Homo sapiens, Skin fibroblast, 48 h, read-out: IC50 (μM) ± SD BJ-1; for toxic activity on healthy cells BJ-1: BJ-1 normal cells, LDH assay. The class given is cell-based. The procedure, abridged: as §1
Data set [4] has as its target epidermal growth factor receptor (EGFR) (Homo sapiens, UniProt P00533). In words: EGFR kinase inhibition assay. In kind it is biochemical.
Data set [5] deals with histone deacetylase 1 (HDAC1) (Homo sapiens, UniProt Q13547). In words: Fluorogenic HDAC1 inhibition assay. The class given is biochemical.
Chain of histone deacetylase 1 (HDAC1) (Q13547 whole entry): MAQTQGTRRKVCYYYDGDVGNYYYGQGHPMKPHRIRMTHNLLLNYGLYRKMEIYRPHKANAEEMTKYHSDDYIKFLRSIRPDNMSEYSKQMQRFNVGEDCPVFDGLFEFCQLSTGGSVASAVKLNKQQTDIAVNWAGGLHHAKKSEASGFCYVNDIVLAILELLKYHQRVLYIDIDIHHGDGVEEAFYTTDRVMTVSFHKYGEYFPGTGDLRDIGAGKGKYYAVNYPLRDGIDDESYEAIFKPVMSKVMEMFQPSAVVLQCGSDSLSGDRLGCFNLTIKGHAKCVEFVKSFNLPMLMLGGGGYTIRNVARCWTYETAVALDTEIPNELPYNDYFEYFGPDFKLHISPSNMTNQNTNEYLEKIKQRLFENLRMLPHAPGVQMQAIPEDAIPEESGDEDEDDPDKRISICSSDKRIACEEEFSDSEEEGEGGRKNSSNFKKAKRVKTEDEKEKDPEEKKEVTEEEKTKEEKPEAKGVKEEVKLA
The target in data set [6] is ERK1 (extracellular signal-regulated kinase 1) (Homo sapiens, UniProt P27361). In words: ERK1 kinase assay. The class given is biochemical.
Chain of ERK1 (extracellular signal-regulated kinase 1) (P27361 whole entry): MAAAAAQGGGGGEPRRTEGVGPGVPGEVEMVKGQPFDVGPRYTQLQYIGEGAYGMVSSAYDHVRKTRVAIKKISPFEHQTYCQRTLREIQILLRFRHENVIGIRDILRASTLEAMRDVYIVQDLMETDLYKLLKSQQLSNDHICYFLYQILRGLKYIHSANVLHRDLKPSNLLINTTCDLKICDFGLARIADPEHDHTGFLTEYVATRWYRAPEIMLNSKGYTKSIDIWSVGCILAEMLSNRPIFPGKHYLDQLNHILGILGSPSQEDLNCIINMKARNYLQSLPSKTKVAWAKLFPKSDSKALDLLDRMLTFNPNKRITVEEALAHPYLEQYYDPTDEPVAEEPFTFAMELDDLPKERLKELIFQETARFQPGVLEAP
The subject of data set [7] is MCF-7 cells. Kind of data set: Cell-cycle analysis by flow cytometry. In kind it is cell-based, human. The conditions noted are these: MCF-7, 48 h; control 10.98%.
Data set [8] relates to MCF-7 cells. Kind of data set: Apoptosis assay, Annexin V-FITC/PI flow cytometry. In kind it is cell-based, human. The conditions noted are these: MCF-7, 48 h. For orientation: A flow cytometer gives signals particle by particle.
The test system of data set [9] is Ehrlich ascites carcinoma (EAC) cells. In words: Ehrlich ascites carcinoma. The following applies: EAC-bearing mice; for total volume of collected ascitic fluid: i.p. 2 mg kg^−1 twice weekly × 2 weeks; for Avg. volume of ascitic fluid (mL) [packed cell volume] / Viable cell count (×10^6 cells per mL) / Cell-growth inhibition (%): i.p. 2 mg kg^−1 × 2 weeks; for Avg. volume of ascitic fluid (mL) [packed cell volume]: EAC control 10.5; for Viable cell count (×10^6 cells per mL): trypan blue, EAC control 33; for Cell-growth inhibition (%): vs EAC control viable cell count. In kind it is in vivo, female BALB/c mice. The procedure, abridged: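 Female BALB/c mice (25 ± 3 g) received 1 × 10^6 EAC cells i.p. in 100 μL PBS (>95% trypan-blue viability). On day 3, mice were grouped (n = 8). Dosing was i.p.: test compound 2 mg kg−1 twice weekly × 2 weeks, DMSO vehicle, or doxorubicin 2 mg kg−1 once weekly. Endpoint: ascitic volume measured, fluid spun 1200×g for 10 min, viable cells counted by 0.4% trypan blue on a hemocytometer. Growth inhibition = (control − treated)/control × 100.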

Data set [10] relates to Ehrlich solid carcinoma (ESC). In words: Ehrlich solid carcinoma. The conditions noted are these: intratumoral 2 mg kg^−1, two doses weekly for two weeks. In kind it is in vivo, male BALB-c mice.

Like-named read-outs stand apart in the source and are kept apart here.

Chain of epidermal growth factor receptor (EGFR) (P00533 25-1210): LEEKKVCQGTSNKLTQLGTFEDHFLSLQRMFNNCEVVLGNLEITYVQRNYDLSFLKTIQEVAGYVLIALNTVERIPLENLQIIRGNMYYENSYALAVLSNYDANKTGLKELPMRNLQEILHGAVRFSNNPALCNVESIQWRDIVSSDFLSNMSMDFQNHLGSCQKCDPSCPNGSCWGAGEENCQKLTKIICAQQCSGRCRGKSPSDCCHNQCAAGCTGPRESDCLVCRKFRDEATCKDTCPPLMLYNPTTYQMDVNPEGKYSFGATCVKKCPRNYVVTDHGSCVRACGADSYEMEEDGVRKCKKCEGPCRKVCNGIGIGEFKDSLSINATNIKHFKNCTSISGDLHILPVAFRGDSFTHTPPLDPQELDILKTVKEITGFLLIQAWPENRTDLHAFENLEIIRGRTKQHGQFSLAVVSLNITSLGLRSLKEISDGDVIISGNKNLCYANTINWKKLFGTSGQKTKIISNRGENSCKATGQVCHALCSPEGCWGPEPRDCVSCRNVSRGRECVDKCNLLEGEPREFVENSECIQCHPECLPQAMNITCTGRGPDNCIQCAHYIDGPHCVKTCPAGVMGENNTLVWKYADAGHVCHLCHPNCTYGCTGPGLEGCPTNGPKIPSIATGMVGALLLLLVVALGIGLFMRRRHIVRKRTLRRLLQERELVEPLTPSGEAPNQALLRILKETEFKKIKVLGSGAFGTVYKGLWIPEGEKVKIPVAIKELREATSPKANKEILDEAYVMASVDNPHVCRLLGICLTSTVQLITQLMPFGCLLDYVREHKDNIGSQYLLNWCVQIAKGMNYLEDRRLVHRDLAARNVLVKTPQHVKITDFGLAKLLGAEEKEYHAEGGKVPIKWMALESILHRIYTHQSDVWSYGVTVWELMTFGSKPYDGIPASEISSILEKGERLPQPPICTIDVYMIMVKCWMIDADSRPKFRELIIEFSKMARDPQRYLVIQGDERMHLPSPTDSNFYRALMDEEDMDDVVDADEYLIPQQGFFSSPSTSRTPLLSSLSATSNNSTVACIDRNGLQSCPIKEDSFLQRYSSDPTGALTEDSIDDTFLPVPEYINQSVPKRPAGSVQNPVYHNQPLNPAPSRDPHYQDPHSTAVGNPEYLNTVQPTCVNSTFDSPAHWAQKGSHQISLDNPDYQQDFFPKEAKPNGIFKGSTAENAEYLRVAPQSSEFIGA

Regarding `COc1ccc(N=Nc2sc(=NN=C(C)c3c(O)c4ccccc4oc3=O)[nH]c2C)cc1` [3a, 4-Hydroxy-3-(-1-((-5-(-(4-methoxyphenyl)diazenyl)-4-methylthiazol-2(3H)-ylidene) hydrazono)ethyl)-2H-chromen-2-one], the IC50 was found to be 3.1 ± 0.1 µM in data set [1], 3.2 ± 0.1 µM in data set [2] and 24.8 ± 2.1 µM in [3].

Take `COc1ccc(N=Nc2sc(=NN=C(C)c3c(O)c4ccccc4oc3=O)n(C)c2C)cc1` [3b, 4-Hydroxy-3-(-1-((-5-(-(4-methoxyphenyl)diazenyl)-3,4-dimethylthiazol-2(3H)-ylidene) hydrazono)ethyl)-2H-chromen-2-one]: the IC50 is 5 ± 0.2 µM in data set [1], 2.6 ± 0.1 µM in data set [2] and 27 ± 2.2 µM in data set [3].

As to `CCn1c(C)c(N=Nc2ccc(OC)cc2)sc1=NN=C(C)c1c(O)c2ccccc2oc1=O` [3c, 3-(1-((-3-Ethyl-5-(-(4-methoxyphenyl)diazenyl)-4-methylthiazol-2(3H)-ylidene) hydrazono)ethyl)-4-hydroxy-2H-chromen-2-one], the figures for the IC50 in data set [1], in [2] and in data set [3] were 2.6 ± 0.1 µM, 3.1 ± 0.1 µM and 27 ± 2.1 µM, respectively.

Take `CC(=NN=c1[nH]c(C)c(N=Nc2ccc([N+](=O)[O-])cc2[N+](=O)[O-])s1)c1c(O)c2ccccc2oc1=O` [3d, 3-(-1-((-5-(-(2,4-Dinitrophenyl)diazenyl)-4-methylthiazol-2(3H)-ylidene)hydrazono)ethyl)-4-hydroxy-2H-chromen-2-one]: the concentration for half-maximal inhibition (IC50) in data set [1] stood at 5.1 ± 0.2 µM; in data set [2], 2.8 ± 0.1 µM; in data set [3] it was 26.7 ± 2.3 µM.

Take `CCn1c(C)c(N=Nc2ccc([N+](=O)[O-])cc2[N+](=O)[O-])sc1=NN=C(C)c1c(O)c2ccccc2oc1=O` [3f, 3-(-1-((-5-(-(2,4-Dinitrophenyl)diazenyl)-3-ethyl-4-methylthiazol-2(3H)-ylidene)hydrazono)ethyl)-4-hydroxy-2H-chromen-2-one]: the IC50 in data set [1] is 2.6 ± 0.1 µM; in data set [2], 2.9 ± 0.2 µM; in data set [3], 25.6 ± 2.5 µM.

Turning to `CC(=NN=c1[nH]c(C)c(N=Nc2ccc(F)cc2)s1)c1c(O)c2ccccc2oc1=O` [3g, 3-(-1-((-5-(-(4-Fluorophenyl)diazenyl)-4-methylthiazol-2(3H)-ylidene)hydrazono)ethyl)-4-hydroxy-2H-chromen-2-one], the IC50 in [1] turned out to be 2.9 ± 0.2 µM; in data set [2], 2.8 ± 0.2 µM; in data set [3], 30.6 ± 3.3 µM.

In the case of `CC(=NN=c1sc(N=Nc2ccc(F)cc2)c(C)n1C)c1c(O)c2ccccc2oc1=O` [3h, 3-(-1-((-5-(-(4-Fluorophenyl)diazenyl)-3,4-dimethylthiazol-2(3H)-ylidene)hydrazono)ethyl)-4-hydroxy-2H-chromen-2-one], the values for the IC50 in [1], in [2] and in [3] were 2.8 ± 0.2 µM, 3 ± 0.2 µM and 27.5 ± 2.5 µM, respectively.

Turning to `CCn1c(C)c(N=Nc2ccc(F)cc2)sc1=NN=C(C)c1c(O)c2ccccc2oc1=O` [3i, 3-(-1-((-3-Ethyl-5-(-(4-fluorophenyl)diazenyl)-4-methylthiazol-2(3H)-ylidene)hydrazono)ethyl)-4-hydroxy-2H-chromen-2-one], the results for the IC50 in data set [1], in [2] and in data set [3] were 3 ± 0.1 µM, 3.1 ± 0.2 µM and 34.3 ± 2.5 µM, respectively.

As for `CC(=NN=c1[nH]c(C)c(N=Nc2ccc(Cl)cc2)s1)c1c(O)c2ccccc2oc1=O` [3j, 3-(-1-((-5-(-(4-Chlorophenyl)diazenyl)-4-methylthiazol-2(3H)-ylidene)hydrazono)ethyl)-4-hydroxy-2H-chromen-2-one], the concentration for half-maximal inhibition (IC50) stood at 3.1 ± 0.2 µM in data set [1], 12.7 ± 1.2 µM in data set [2] and 27 ± 2.3 µM in [3].

`CC(=NN=c1sc(N=Nc2ccc(Cl)cc2)c(C)n1C)c1c(O)c2ccccc2oc1=O` [3k, 3-(-1-((-5-(-(4-Chlorophenyl)diazenyl)-3,4-dimethylthiazol-2(3H)-ylidene)hydrazono)ethyl)-4-hydroxy-2H-chromen-2-one]: the half-maximal inhibitory concentration (IC50) is 5.4 ± 0.3 µM in data set [1], 11.6 ± 1.1 µM in data set [2] and 25.8 ± 2.1 µM in data set [3].

Take `CCn1c(C)c(N=Nc2ccc(Cl)cc2)sc1=NN=C(C)c1c(O)c2ccccc2oc1=O` [3l, 3-(-1-((-5-(-(4-Chlorophenyl)diazenyl)-3-ethyl-4-methylthiazol-2(3H)-ylidene)hydrazono)ethyl)-4-hydroxy-2H-chromen-2-one]: the IC50 is 4.8 ± 0.3 µM in [1], 2.8 ± 0.1 µM in data set [2] and 26.2 ± 2.4 µM in [3].

On to `CC(=NN=c1[nH]c(C)c(N=Nc2ccc(Br)cc2)s1)c1c(O)c2ccccc2oc1=O` [3m, 3-(-1-((-5-(-(4-Bromophenyl)diazenyl)-4-methylthiazol-2(3H)-ylidene)hydrazono)ethyl)-4-hydroxy-2H-chromen-2-one], for which the concentration for half-maximal inhibition (IC50) in [1] was 12.7 ± 1.1 µM; in data set [2], 33.8 ± 3.1 µM; in [3], > 500 µM; in data set [4] it was 0.08 ± 0.003 µM; in data set [5], 1.01 ± 0.034 µM; in data set [6] it was 0.339 ± 0.013 µM. The “toxic activity on healthy cells BJ-1” value in [3] was “non-significant toxic activities”. The “cells in the G2/M phase” value with MCF-7 cells [7] was determined as 29.71%. In addition, the late apoptosis in the data set on MCF-7 cells [8] (control 0.14%) was found to be 5.57%. Also, the early apoptosis with MCF-7 cells [8] (control 0.61%) was 14.67%. Moreover, the necrosis with MCF-7 cells [8] (control 2.16%) was 3.51%. Further, the “total volume of collected ascitic fluid” value in data set [9] is given as “significant reduction”. Besides, the “Avg. volume of ascitic fluid (mL) [packed cell volume]” value (“Avg. volume of ascitic fluid (mL)” for short) in data set [9] is 6 mL. Moreover, in data set [9], the “Viable cell count (×10^6 cells per mL)” value was 13 ×10^6 cells per mL. Further, the “Cell-growth inhibition (%)” value in data set [9] is recorded as 60.61%. The “tumor volume of Ehrlich solid carcinoma” value in data set [10] is recorded as “reduced to a level comparable to that of the doxorubicin group”.

Regarding `CC(=NN=c1sc(N=Nc2ccc(Br)cc2)c(C)n1C)c1c(O)c2ccccc2oc1=O` [3n, 3-(-1-((-5-(-(4-Bromophenyl)diazenyl)-3,4-dimethylthiazol-2(3H)-ylidene)hydrazono)ethyl)-4-hydroxy-2H-chromen-2-one], in data set [1], the half-maximal inhibitory concentration (IC50) turned out to be 12.3 ± 1.2 µM. Besides, the 50% inhibitory concentration (IC50) in [2] came to 31.8 ± 3.3 µM. Also, in [3], the “toxic activity on healthy cells BJ-1” value was “non-significant toxic activities” and the half-maximal inhibitory concentration (IC50) was > 500 µM. The compound further showed an IC50 in data set [4] of 0.35 ± 0.011 µM. Also, in [5], the IC50 was 3.88 ± 0.131 µM. Also, in data set [9], the “total volume of collected ascitic fluid” value is “significant reduction”, the “Avg. volume of ascitic fluid (mL)” value is reported as 8 mL, the “Viable cell count (×10^6 cells per mL)” value is listed as 22 ×10^6 cells per mL and the “Cell-growth inhibition (%)” value came out at 33.33%. For the same compound, the “tumor volume of Ehrlich solid carcinoma” value in data set [10] is recorded as “more significant in the group administered with compound 3m than in the group administered with compound 3n”.

`CCn1c(C)c(N=Nc2ccc(Br)cc2)sc1=NN=C(C)c1c(O)c2ccccc2oc1=O` [3o, 3-(-1-((-5-(-(4-Bromophenyl)diazenyl)-3-ethyl-4-methylthiazol-2(3H)-ylidene)hydrazono)ethyl)-4-hydroxy-2H-chromen-2-one]: the IC50 in data set [1] was 22.9 ± 2.3 µM; in data set [2], 29.8 ± 2.5 µM; in [3], > 500 µM. In addition, in [3], the “toxic activity on healthy cells BJ-1” value was “non-significant toxic activities”.

For the compound `COc1cccc2c1C(=O)c1c(O)c3c(c(O)c1C2=O)C[C@@](O)(C(=O)CO)C[C@@H]3O[C@H]1C[C@H](N)[C@H](O)[C@H](C)O1` [Doxorubicin, reference compound], the half-maximal inhibitory concentration (IC50) in [1] is 5.6 ± 0.3 µM; in data set [2], 6.5 ± 0.5 µM; in [3], 32.1 ± 3.1 µM. Also, the “Avg. volume of ascitic fluid (mL)” value in [9] was found to be 4 mL. The “Viable cell count (×10^6 cells per mL)” value in [9] is given as 9 ×10^6 cells per mL. The “Cell-growth inhibition (%)” value in [9] was determined as 72.72%.

With `Cc1cc(Nc2ncc3c(n2)N(C)C(=O)N(c2cc(NC(=O)c4cccc(C(F)(F)F)c4)ccc2C)C3)n(C)n1` [pluripotin, reference compound], the half-maximal inhibitory concentration (IC50) in [6] (read-out: ERK inhibition IC50) was 0.171 ± 0.006 µM.
